Measured values as given in publication PMC8302237 (CPT: Pharmacometrics & Systems Pharmacology, 2021).

Columns and labels:
[1] = assay type: in vivo, human; details: for dose proportionality of PK: p.o. tablet dosing
Method in brief: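 Plasma parent, M5 and M6 concentration-time data came from clinical studies. In healthy volunteers, dosing was i.v., 150–600 mg single-dose tablet p.o., or 300–750 mg multiple-dose tablet. In HCV patients, dosing was 50–300 mg single-dose or 50–400 mg multiple-dose capsule, or 300–450 mg multiple-dose tablet; 450 mg once daily gave Day 7 profiles with washout. Itraconazole DDI: healthy volunteers; HCV patients received 300 mg multiple-dose tablet plus 200 mg multiple-dose itraconazole.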

[2] = Minimal PBPK model; assay type: in vivo, human

| effect of itraconazole coadministration on uprifosbuvir exposure ([1]; itraconazole DDI study, plasma) | dose proportionality of PK [1] | share of unabsorbed uprifosbuvir dose metabolized into M5 ([2]; gut) | share of unabsorbed uprifosbuvir dose metabolized into M6 ([2]; gut) | share of unabsorbed uprifosbuvir dose metabolized into pseudo-M4 ([2]; gut) | unabsorbed fraction of uprifosbuvir dose (metabolized in gut) ([2]; p.o., based on the model) | uprifosbuvir dose estimated to reach the liver unchanged ([2]; p.o., based on the model) | effect of itraconazole coadministration on early metabolite profile ([1]; itraconazole DDI, plasma) | Structure (SMILES) | effect of itraconazole coadministration on uprifosbuvir tmax ([1]; itraconazole DDI study, plasma) |
| --- | --- | --- | --- | --- | --- | --- | --- | --- | --- |
| large increase in uprifosbuvir exposure | dose proportional | 11% | 52% | 37% | 86% | about 14% | – | CC(C)OC(=O)[C@@H](C)N[P@@](=O)(OC[C@H]1O[C@@H](n2ccc(=O)[nH]c2=O)[C@](C)(Cl)[C@@H]1O)Oc1ccccc1 [uprifosbuvir] | delayed time to reach maximum uprifosbuvir plasma concentration |
| – | not dose proportional | – | – | – | – | – | first M6 peak was almost absent | C[C@@]1(Cl)[C@H](O)[C@@H](CO)O[C@H]1n1ccc(=O)[nH]c1=O [M6] | – |
